Data published in ChEMBL document CHEMBL1811848 (Bioorg Med Chem Lett, 2011).
Active and inactive are the calls of the source. The calls are words filed in the database; no cut-off is given here.

Tests used:
[1] = test system: Mus musculus; assay: Hypolipidemic activity in db/db mouse assessed as reduction in triglyceride level at 0.03 mg/kg, po; type: functional; design: scale not given: the % may be the effect or the level left
[2] = test system: Rattus norvegicus; assay: Toxicity in female Wistar rat assessed as liver to body weight ratio at 30 mg/kg, po measured after 28 days (reference value: 3.091 +/- 0.087); type: organism-based; design: dose 30 mg/kg, route oral; conditions: in vivo, 672 h
[3] = test system: Rattus norvegicus; assay: Toxicity in male Wistar rat assessed as creatinine level at 3 mg/kg, po measured after 28 days (reference value: 0.47 +/- 0.03 mg/dl); type: organism-based; design: dose 3 mg/kg, route oral; conditions: in vivo, 672 h
[4] = test system: Rattus norvegicus; assay: Toxicity in female Wistar rat assessed as urea level at 3 mg/kg, po measured after 28 days (reference value: 33.05 +/- 2.02 mg/dl); type: organism-based; design: dose 3 mg/kg, route oral; conditions: in vivo, 672 h
[5] = test system: Rattus norvegicus; assay: Toxicity in female Wistar rat assessed as heart to body weight ratio at 30 mg/kg, po measured after 28 days (reference value: 0.403 +/- 0.010); type: organism-based; design: dose 30 mg/kg, route oral; conditions: in vivo, 672 h
[6] = biological target: T1, Peroxisome proliferator-activated receptor delta (Homo sapiens) (UniProt Q03181); assay: Transactivation of human PPARdelta expressed in human HepG2 cells co-transfected with PPRE3-TK-Luc by luciferase reporter gene assay; type: cell-based
T1 sequence (whole entry): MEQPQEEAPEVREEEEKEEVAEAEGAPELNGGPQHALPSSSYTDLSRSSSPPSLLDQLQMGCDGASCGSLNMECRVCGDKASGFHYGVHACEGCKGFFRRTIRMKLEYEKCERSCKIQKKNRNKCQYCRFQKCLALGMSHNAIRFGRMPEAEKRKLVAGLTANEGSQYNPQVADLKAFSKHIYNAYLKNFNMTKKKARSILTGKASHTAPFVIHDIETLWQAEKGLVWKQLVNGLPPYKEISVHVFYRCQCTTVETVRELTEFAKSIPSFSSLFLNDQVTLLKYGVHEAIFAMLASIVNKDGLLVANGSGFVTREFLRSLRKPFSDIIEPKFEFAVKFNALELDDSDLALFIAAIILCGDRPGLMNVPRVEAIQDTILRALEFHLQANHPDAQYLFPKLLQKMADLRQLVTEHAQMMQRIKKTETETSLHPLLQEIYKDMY
Method in brief: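 HepG2 cells transfected with pSG5 vector carrying hPPARα, hPPARγ or hPPARδ cDNA, co-transfected with PPRE3-TK-luc. Firefly luciferase activity measured with a commercial kit. β-galactosidase activity read on an ELISA reader. Controls: WY14643 (α), rosiglitazone (γ), GW501516 (δ).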

[7] = test system: Rattus norvegicus; assay: Toxicity in female Wistar rat assessed as creatinine level at 3 mg/kg, po measured after 28 days (reference value: 0.42 +/- 0.04 mg/dl); type: organism-based; design: dose 3 mg/kg, route oral; conditions: in vivo, 672 h
[8] = test system: Rattus norvegicus; assay: Toxicity in male Wistar rat assessed as epididymine to body weight ratio at 30 mg/kg, po measured after 28 days (reference value: 0.391 +/- 0.017); type: organism-based; design: dose 30 mg/kg, route oral; conditions: in vivo, 672 h
[9] = test system: Rattus norvegicus; assay: Toxicity in female Wistar rat assessed as thymus to body weight ratio at 30 mg/kg, po measured after 28 days (reference value: 0.094 +/- 0.01); type: organism-based; design: dose 30 mg/kg, route oral; conditions: in vivo, 672 h
[10] = test system: Rattus norvegicus; assay: Toxicity in male Wistar rat assessed as change in body weight at 3 mg/kg, po measured after 28 days relative to control; type: organism-based; design: dose 3 mg/kg, route oral; conditions: in vivo, 672 h
[11] = test system: Mus musculus; assay: Reduction in serum triglyceride level in Swiss albino mouse at 10 mg/kg, po administered for 6 days relative to control; type: functional; design: scale not given: the % may be the effect or the level left
Method in brief: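 Male Swiss albino mice aged 6–8 weeks were given 10 mg/kg/day orally for 6 days. Serum triglyceride was expressed as % change versus vehicle controls, mean of n = 6.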

Activity [6]: inactive
SMILES: CCO[C@@H](Cc1ccc(OCCc2nc(-c3ccc(C)s3)oc2C)cc1)C(=O)O
Activity [1]: 25.9%
Ratio [2]: 7.075
Activity [3]: 0.36 mg/dL
Activity [4]: 29.19 mg/dL
Ratio [5]: 0.501
Activity [7]: 0.36 mg/dL
Ratio [8]: 0.432
Ratio [9]: 0.066
Activity [10]: 33.99%
Activity [11]: 88%
